Bioassay records as filed in PubChem.
HNF4A DNA FP: change in binding of human HNF4A to DNA, primary screen, biochemical, fluorescence polarization, FITC-DNA; Hepatocyte nuclear factor 4-alpha (Homo sapiens), P41235; 1 h; activity change, % at 10 µM; 360,000 compounds, 0.3% hits; in the data active means activity change above about 30%, passing the limit was not always enough
Target sequence (P41235 whole entry, looked up): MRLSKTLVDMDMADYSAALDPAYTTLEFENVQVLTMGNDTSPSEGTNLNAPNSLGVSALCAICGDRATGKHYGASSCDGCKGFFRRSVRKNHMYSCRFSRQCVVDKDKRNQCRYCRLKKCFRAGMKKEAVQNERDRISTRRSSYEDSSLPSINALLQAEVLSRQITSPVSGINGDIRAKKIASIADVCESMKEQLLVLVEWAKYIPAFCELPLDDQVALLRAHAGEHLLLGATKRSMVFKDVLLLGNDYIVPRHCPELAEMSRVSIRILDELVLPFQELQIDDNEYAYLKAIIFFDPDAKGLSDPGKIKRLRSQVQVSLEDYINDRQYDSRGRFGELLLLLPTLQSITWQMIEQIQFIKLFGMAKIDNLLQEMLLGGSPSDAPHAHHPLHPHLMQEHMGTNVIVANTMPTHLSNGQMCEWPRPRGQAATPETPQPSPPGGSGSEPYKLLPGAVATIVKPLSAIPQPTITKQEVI
IDE cell activ: human IDE activators in live cells, primary screen, fluorescence polarization, HEK cells, FAbeta-B substrate | AID 493087, 2011 | Insulin-degrading enzyme (Homo sapiens), P14735 | activation, % at 5.96 µM | 340,000 compounds, 0.073% hits | FAbeta-B cleavage; 0% vehicle, 100% cell-free pure enzyme wells;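 active means activation above the mean of all tested compounds plus 3 SD, set per screening campaign, cut at about 17% in these data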
CSN deneddyl inh: inhibitors of CSN-mediated cullin deneddylation, primary screen, biochemical, fluorescence polarization, uHTS. COP9 signalosome complex subunit 5 (Homo sapiens), Q92905. Purified CSN, SCF-Nedd8-OG deneddylation. inhibition, % at 12.5 µM. 360,000 compounds, 0.38% hits. AID 651999, 2013;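 active means pattern-corrected inhibition above about 35%, with an unprinted fluorescence ratio check between 0.5 and 1.5, limit read from the data, passing the limit was not always enough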;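 further: 0% = enzyme with substrate and 100% = substrate without enzyme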
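Material: human Csn5 produced in HEK293T cells; Input: enzyme 0.24 nM; Reagent: SCFSkp2-Nedd8OG substrate at 10 nM final; Dosing: 12.5 µM compound; Incubation: 90 min reaction at room temperature; Detection: fluorescence polarization of the substrate; Evaluation: % inhibition of substrate cleavage by Csn5; Control set: substrate-only high control, full reaction low control.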
TPT1 inh: Candida albicans TPT1 enzyme inhibitors, primary screen, biochemical, fluorescence polarization | AID 1962, 2009 | 300,000 compounds, 0.81% hits | tRNA 2'-phosphotransferase TPT1 (Candida albicans SC5314) | inhibition, % at 5 µM | recombinant caTPT1, FP RNA substrate dephosphorylation;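 active means inhibition above the mean of all tested compounds plus 3 SD, set per screening campaign, cut at about 24% in these data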;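 further: plate controls were DMSO alone for no effect and ferristatin control at 100 nM for full effect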
IDE inh: human IDE inhibitors in live cells, primary screen, fluorescence polarization, HEK cells, FAbetaB substrate. Insulin-degrading enzyme (Homo sapiens), P14735. FAbetaB cleavage. inhibition, % at 5.59 µM. 320,000 compounds, 0.41% hits. AID 434962, 2010;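 active means percent inhibition above the average of all tested compounds plus 3 SD, set per screening campaign, cut at about 16% in these data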;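 further: IDE supplied by intact live HEK cells; FP after avidin binding of uncleaved biotin substrate so inhibition keeps polarization high; 0% = DMSO wells and 100% = 60 µM reference IDE inhibitor Ii1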
Rpn11 inh: Rpn11 (PSMD14) deubiquitinase inhibitors, primary screen, biochemical, fluorescence polarization, uHTS; 26S proteasome non-ATPase regulatory subunit 14 (Homo sapiens), O00487; human 26S proteasome, Ub4-pepOG fluorescence polarization; 20S core pre-blocked with epoxomicin; inhibition, % at 20 µM; 360,000 compounds, 0.59% hits; AID 588493, 2011;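 active means inhibition at 20 µM, scaled to each plate's controls, above about 33%, limit read from the data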
Rpn11 confirm: Rpn11 (PSMD14) deubiquitinase inhibitors, confirmation, biochemical, fluorescence polarization, single concentration; purified human 26S proteasome, Ub4-pepOG fluorescence polarization; proteasome pretreated with epoxomicin; inhibition, % at 20 µM; 1,900 compounds, 29% hits; shares compounds with Rpn11 inh; AID 602318, 2012
MMP-2 counter-1: MMP-2 enzyme inhibition, confirmation, counter-screen for RPN11 inhibitor project, biochemical, fluorescence, single concentration | shares compounds with Rpn11 inh | recombinant MMP-2, FRET peptide cleavage fluorescence | 1,900 compounds, 4% hits | inhibition, % at 20 µM;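 further: human MMP-2 activated beforehand with APMA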
Thrombin FP: bovine thrombin protease inhibition, confirmation, counter-screen for Rpn11 inhibitor project, biochemical, fluorescence polarization, single concentration; shares compounds with Rpn11 inh; bovine thrombin cleavage of Ub4-pepOG; inhibition, % at 20 µM; 1,900 compounds, 13% hits;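 active means mean inhibition at least 40% at 20 µM, or signal 3 deviations below plate average, so some actives read negative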;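 further: plate controls were thrombin with DMSO for no effect and buffer wells lacking thrombin for full effect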
CSN5 deneddyl: Csn5 deneddylation inhibitors, confirmation, biochemical, fluorescence polarization, single concentration, SCF-Nedd8OG substrate; AID 720654, 2013; Csn5 deneddylation of SCF-Nedd8OG, 90 min; shares compounds with CSN deneddyl inh; 540 compounds, 62% hits; inhibition, % at 16.6 µM; in the data active means inhibition above about 50%;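 further: 0% = DMSO with enzyme and 100% = no enzyme wells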
MMP-2 counter-2: MMP-2 protease inhibition counter-screen, confirmation, counter-screen for CSN deneddylation inhibitor project, biochemical, fluorescence, single concentration; 540 compounds, 33% hits; inhibition, % at 16.6 µM; shares compounds with CSN deneddyl inh; AID 720655, 2013; recombinant MMP-2, FRET substrate fluorescence, 60 min;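 active means corrected plate-normalized z-score of 5 or more, or -5 or less, or inhibition of 15% or more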;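 further: plate controls were DMSO wells with enzyme for no effect and buffer wells lacking MMP-2 for full effect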
Thrombin counter: blocks bovine thrombin in a CSN deneddylation counter-screen. shares compounds with CSN deneddyl inh. bovine thrombin cleavage of Ub4-pepOG, fluorescence polarization. inhibition, % at 16.6 µM. 540 compounds, 49% hits;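 active means inhibition at or above a set limit, with a fluorescence interference ratio between 0.5 and a set maximum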
Starred values were filed as active, the others as inactive; / = not tested or not shown. Hits are enriched below; roughly 1.7% of the tested compounds scored in any of these assays. Unless noted, no stated cut-off is given here; in the data, active means inhibition above about 40%; inactive means the rest.

SMILES | HNF4A DNA FP | IDE cell activ | CSN deneddyl inh | TPT1 inh | IDE inh | Rpn11 inh | Rpn11 confirm | MMP-2 counter-1 | Thrombin FP | CSN5 deneddyl | MMP-2 counter-2 | Thrombin counter
Cc1cccc(C)c1N1C(=O)c2ccccc2NC(=O)C1C(=O)Nc1ccc(N2CCOCC2)cc1 (stereo not given) | 1 | / | 0 | / | / | / | / | / | / | / | / | /
O=C(CCCN1C(=O)/C(=C/c2ccco2)SC1=S)Nc1ccccc1C(=O)O | -56 | 12 | 39* | 3 | -14 | 68* | 4 | 38 | -1 | 83* | 25* | 32*
COc1cc(NS(=O)(=O)c2ccc(NC(=S)NC(=O)/C=C/c3ccco3)cc2)ncn1 | -42 | 7 | 49* | / | / | 42* | 78* | 24 | 47* | 61* | 23* | 22*
Cc1sc2nc3c4ccccc4c(NCc4ccco4)nn3c(=O)c2c1C | -1 | 2 | 64* | 6 | -4 | 47* | 0 | -13 | -6 | 102* | 7 | 7
CC1CCC(C(C)C)C(NC(=O)c2ccncc2)C1 (stereo not given) | 1 | / | 3 | / | / | 13 | / | / | / | / | / | /
CC1=CC(=O)c2ccccc2C1=O | 0 | 3 | 1 | 4 | 1 | 1 | / | / | / | / | / | /
COc1cc(C=C2CCCC(=Cc3ccc(OCC4CO4)c(OC)c3)C2=O)ccc1OCC1CO1 (stereo not given) | 6 | / | 14 | / | / | 51* | 5 | -12 | -15 | / | / | /
Oc1cccc(C=Nc2cccc3ccccc23)c1O | -3 | 0 | 15 | 5 | 0 | 16 | / | / | / | / | / | /
O=[N+]([O-])c1cc2c(c([N+](=O)[O-])c1)Nc1ccccc1O2 | 4 | / | 0 | / | / | -6 | / | / | / | / | / | /
O=C(CCN1C(=O)/C(=C/c2ccco2)SC1=S)Nc1ccc(C(=O)O)c(O)c1 | -22 | -2 | 52* | 14 | 2 | 64* | 9 | 37 | -1 | 73* | 12 | 6
COCCNC(=O)C1(C)CCCN(C(=O)c2ccc(-c3ccccc3)cc2)C1 (stereo not given) | 5 | / | 1 | / | / | -1 | / | / | / | / | / | /
CN(Cc1ccccc1)C(=O)c1[nH]cnc1C(=O)Nc1ccc(Br)cc1F | 1 | / | -3 | / | / | 0 | / | / | / | / | / | /
CC(=O)C1=NOC2C(=O)N(c3ccc(Cl)cc3)C(=O)C12 (stereo not given) | 2 | -1 | 4 | -1 | -1 | 0 | / | / | / | / | / | /
